Measured values published in ChEMBL document CHEMBL1649443, “Novel S-adenosylmethionine decarboxylase inhibitors for the treatment of human African trypanosomiasis” (Antimicrob Agents Chemother, 2009).
Calls of active or inactive are those of the source. The rule behind the calls is not given here.

Assays:
CYP2C9 = CYP2C9 (Homo sapiens, UniProt P11712); test: (§1) Inhibition of human cytochrome P450 2C9; settings: human
[1] = Metabolic stability in human liver microsomes assessed as intrinsic clearance up to 45 mins by LC/MS/MS analysis; format: ADME, Microsome
[2] = Metabolic stability in rat hepatocytes assessed as intrinsic clearance up to 45 mins by LC/MS/MS analysis; format: ADME, cell-based, Liver, Hepatocyte
CYP3A4 = CYP3A4 (Homo sapiens, UniProt P08684); test: (§2) Inhibition of human cytochrome P450 3A4; settings: human
CYP3A4, sequence (P08684 whole entry): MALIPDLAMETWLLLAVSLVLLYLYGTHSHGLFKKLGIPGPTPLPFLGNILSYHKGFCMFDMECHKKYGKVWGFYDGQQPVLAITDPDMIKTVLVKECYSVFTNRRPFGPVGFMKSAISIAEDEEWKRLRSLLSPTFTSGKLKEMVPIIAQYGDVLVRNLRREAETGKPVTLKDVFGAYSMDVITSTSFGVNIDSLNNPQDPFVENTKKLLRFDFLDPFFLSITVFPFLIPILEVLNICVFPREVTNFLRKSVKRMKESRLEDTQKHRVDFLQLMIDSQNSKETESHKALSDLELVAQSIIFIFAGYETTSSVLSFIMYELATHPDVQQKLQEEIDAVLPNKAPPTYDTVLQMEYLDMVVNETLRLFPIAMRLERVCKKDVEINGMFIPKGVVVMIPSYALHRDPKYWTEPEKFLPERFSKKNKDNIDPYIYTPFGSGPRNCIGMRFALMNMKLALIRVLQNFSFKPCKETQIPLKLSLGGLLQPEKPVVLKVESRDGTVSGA

[3] = Metabolic stability in human hepatocytes assessed as intrinsic clearance up to 45 mins by LC/MS/MS analysis; format: ADME, cell-based, Liver, Hepatocyte
[4] = Kinetic solubility in phosphate-buffered saline at pH 7.4 after 16 to 24 hrs by UV spectrophotometry
CYP2D6 = CYP2D6 (Homo sapiens, UniProt P10635); test: (§3) Inhibition of human cytochrome P450 2D6; settings: human
CYP2D6, sequence (P10635 whole entry): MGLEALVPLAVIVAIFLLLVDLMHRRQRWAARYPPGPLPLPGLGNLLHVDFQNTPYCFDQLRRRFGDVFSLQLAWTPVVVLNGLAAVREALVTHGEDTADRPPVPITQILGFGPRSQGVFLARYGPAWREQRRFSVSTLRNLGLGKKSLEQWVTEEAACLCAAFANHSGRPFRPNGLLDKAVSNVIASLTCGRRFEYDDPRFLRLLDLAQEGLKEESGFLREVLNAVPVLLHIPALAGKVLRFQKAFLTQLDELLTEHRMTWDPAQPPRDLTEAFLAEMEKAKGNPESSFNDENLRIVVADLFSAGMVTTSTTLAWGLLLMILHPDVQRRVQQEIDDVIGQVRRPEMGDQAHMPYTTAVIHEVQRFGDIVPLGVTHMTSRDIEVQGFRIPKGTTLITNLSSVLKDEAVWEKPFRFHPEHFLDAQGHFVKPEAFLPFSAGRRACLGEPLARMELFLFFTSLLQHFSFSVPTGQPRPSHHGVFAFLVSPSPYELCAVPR

[5] = test system: Trypanosoma brucei rhodesiense; test: Antiparasitic activity against Trypanosoma brucei rhodesiense STIB 900 clone after 72 hrs by Alamar blue assay; format: functional, organism-based; settings: STIB 900, 72 h
[6] = Protein binding in mouse plasma at pH 7.4 after 4 hrs; format: ADME, cell-free; settings: read-out: PPB (converted)
[7] = Metabolic stability in rat liver microsomes assessed as intrinsic clearance up to 45 mins by LC/MS/MS analysis; format: ADME, Microsome
[8] = Protein binding in human plasma at pH 7.4 after 4 hrs; format: ADME, cell-free; settings: read-out: PPB (converted)
CYP2C19 = CYP2C19 (Homo sapiens, UniProt P33261); test: (§4) Inhibition of human cytochrome P450 2C19; settings: human
CYP2C19, sequence (P33261 whole entry): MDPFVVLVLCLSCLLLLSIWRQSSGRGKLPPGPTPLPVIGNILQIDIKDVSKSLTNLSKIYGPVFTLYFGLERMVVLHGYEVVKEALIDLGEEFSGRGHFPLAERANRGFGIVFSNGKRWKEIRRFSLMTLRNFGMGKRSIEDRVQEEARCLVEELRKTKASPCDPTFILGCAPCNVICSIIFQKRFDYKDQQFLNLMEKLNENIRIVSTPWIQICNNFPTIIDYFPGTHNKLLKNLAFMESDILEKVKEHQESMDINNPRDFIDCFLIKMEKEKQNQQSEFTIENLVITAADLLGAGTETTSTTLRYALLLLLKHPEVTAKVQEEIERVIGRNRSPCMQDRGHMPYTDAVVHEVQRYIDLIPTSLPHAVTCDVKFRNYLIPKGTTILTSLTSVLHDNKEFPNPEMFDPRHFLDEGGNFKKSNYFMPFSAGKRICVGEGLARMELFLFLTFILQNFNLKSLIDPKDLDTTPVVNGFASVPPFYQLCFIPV

CYP1A2 = biological target: T1, CYP1A2 (Homo sapiens, UniProt P05177); test: (§5) Inhibition of human cytochrome P450 1A2; settings: human
T1 sequence (P05177 whole entry): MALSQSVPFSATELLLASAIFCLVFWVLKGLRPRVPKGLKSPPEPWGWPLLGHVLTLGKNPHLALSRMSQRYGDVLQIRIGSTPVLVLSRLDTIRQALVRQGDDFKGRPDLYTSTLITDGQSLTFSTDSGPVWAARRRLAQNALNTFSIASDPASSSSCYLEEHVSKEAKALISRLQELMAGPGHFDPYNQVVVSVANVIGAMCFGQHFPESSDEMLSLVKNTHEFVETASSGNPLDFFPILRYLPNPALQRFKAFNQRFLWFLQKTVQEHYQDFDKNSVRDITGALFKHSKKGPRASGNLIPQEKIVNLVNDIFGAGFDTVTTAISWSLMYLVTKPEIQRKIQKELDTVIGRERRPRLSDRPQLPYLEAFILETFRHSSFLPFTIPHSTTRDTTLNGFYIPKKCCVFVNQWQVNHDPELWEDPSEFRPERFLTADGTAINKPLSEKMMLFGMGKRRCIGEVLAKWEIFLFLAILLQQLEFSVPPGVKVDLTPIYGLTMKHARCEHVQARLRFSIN

Cytochrome P450 2C9 = Cytochrome P450 2C9 (Homo sapiens, UniProt P11712); test: as §1
Cytochrome P450 2C9, sequence (P11712 whole entry): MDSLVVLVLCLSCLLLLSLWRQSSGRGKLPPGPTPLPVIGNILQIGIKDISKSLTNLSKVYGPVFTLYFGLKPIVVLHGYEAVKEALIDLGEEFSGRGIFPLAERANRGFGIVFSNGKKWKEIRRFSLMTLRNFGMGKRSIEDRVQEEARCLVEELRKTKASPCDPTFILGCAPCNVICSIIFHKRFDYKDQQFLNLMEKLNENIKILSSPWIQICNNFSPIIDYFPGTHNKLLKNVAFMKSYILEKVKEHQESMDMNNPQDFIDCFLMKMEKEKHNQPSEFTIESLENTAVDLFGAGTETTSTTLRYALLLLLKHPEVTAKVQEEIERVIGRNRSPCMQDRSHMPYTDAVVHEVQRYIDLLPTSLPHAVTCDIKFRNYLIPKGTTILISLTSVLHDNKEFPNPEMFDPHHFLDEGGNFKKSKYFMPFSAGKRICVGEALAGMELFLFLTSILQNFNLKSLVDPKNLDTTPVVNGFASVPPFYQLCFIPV

Cytochrome P450 3A4 = Cytochrome P450 3A4 (Homo sapiens, UniProt P08684); test: as §2
Cytochrome P450 3A4, sequence (P08684 whole entry): as the sequence (P08684 whole entry) above

Cytochrome P450 2D6 = Cytochrome P450 2D6 (Homo sapiens, UniProt P10635); test: as §3
Cytochrome P450 2D6, sequence (P10635 whole entry): as the sequence (P10635 whole entry) above

[9] = AUC in mouse blood at 50 mg/kg, ip administered as single dose; format: ADME, organism-based; set-up: dose 50 mg/kg, route intraperitoneal
[10] = Cmax in mouse brain at 50 mg/kg, ip administered as single dose; format: ADME, organism-based; set-up: dose 50 mg/kg, route intraperitoneal
in vivo = settings: mouse, brain, ip, 50 mg/kg
[11] = Half life in mouse at 50 mg/kg, ip administered as single dose; format: ADME, organism-based; set-up: dose 50 mg/kg, route intraperitoneal; settings: in vivo
[12] = AUC in mouse brain at 50 mg/kg, ip administered as single dose; format: ADME, organism-based; set-up: dose 50 mg/kg, route intraperitoneal
[13] = Cmax in mouse blood at 50 mg/kg, ip administered as single dose; format: ADME, organism-based; set-up: dose 50 mg/kg, route intraperitoneal
Cytochrome P450 2C19 = Cytochrome P450 2C19 (Homo sapiens, UniProt P33261); test: as §4
Cytochrome P450 2C19, sequence (P33261 whole entry): as the sequence (P33261 whole entry) above

Cytochrome P450 1A2 = biological target: T2, Cytochrome P450 1A2 (Homo sapiens, UniProt P05177); test: as §5
T2 sequence (P05177 whole entry): T1 sequence (P05177 whole entry)

[14] = Metabolic stability in human assessed as compound remaining plasma after 4 hrs; format: ADME, cell-free; settings: read-out: Stability
[15] = test system: Trypanosoma brucei brucei; test: Antiparasitic activity against Trypanosoma brucei brucei LAB 110 EATRO infected in mouse assessed as mean survival days at 50 mg/kg/day, ip bid for 4 days administered on 1st day of infection and measured through day 40 post infection; format: functional; settings: route intraperitoneal
[16] = test system: Trypanosoma brucei brucei; test: Antiparasitic activity against Trypanosoma brucei brucei STIB 795 infected in mouse assessed as mean survival days at 50 mg/kg, ip qd for 4 days administered on 3rd day of infection (reference value: 6.75 days); format: functional; settings: route intraperitoneal
[17] = Permeability across apical to basolateral side of human Caco2 cells; format: ADME, cell-based; settings: Caco-2, read-out: permeability
[18] = test system: Trypanosoma brucei brucei; test: Antiparasitic activity against Trypanosoma brucei brucei LAB 110 EATRO infected in mouse assessed as mean survival days at 50 mg/kg/day, ip administered on 1st day of infection and measured through day 40 post infection; settings: route intraperitoneal
[19] = test system: Trypanosoma brucei brucei; test: Antiparasitic activity against Trypanosoma brucei brucei LAB 110 EATRO infected in mouse assessed as parasitemia cure incidence at 50 mg/kg/day, ip bid for 4 days administered on 1st day of infection and measured through day 40 post infection; format: functional, organism-based
How it was run: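 Mice, groups of five, infected i.p. on day 0 with 2.5 × 10^5 parasites; dosing from day 1 at 50 mg/kg/day i.p., given either once daily for 7 days or split twice daily for 4 days. Treatment controls got pentamidine 2 mg/kg QD i.p. for 4 days. Read-out was microscopy of ≥20 fields of wet blood smears twice weekly to day 40; cure means no parasites.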

[20] = Partition coefficient in RBCs; format: ADME, cell-based; settings: erythrocyte
[21] = Permeability of the compound after 4 hrs by PAMPA assay; format: ADME; settings: read-out: permeability
[22] = Metabolic stability in rat plasma assessed as compound remaining after 4 hrs; format: ADME, cell-free; settings: read-out: Stability
[23] = Metabolic stability in rat whole blood assessed as compound remaining; format: ADME, tissue-based
[24] = Permeability across basolateral to apical side of human Caco2 cells; format: ADME, cell-based; settings: Caco-2, read-out: permeability

CYP2C9, sequence (P11712 whole entry): as the sequence (P11712 whole entry) above

CLint scaled [1] | CLint scaled [2] | CLint scaled [3] | solubility kinetic [4] | IC50 [5] | fraction unbound at 4 h [6] | CLint scaled [7] | fraction unbound at 4 h [8] | SMILES | IC50 (Cytochrome P450 2C9) | IC50 (Cytochrome P450 3A4) | IC50 (Cytochrome P450 2D6) | AUC [9] | Cmax [10] | Kp (in vivo) | half-life [11] | AUC [12] | Cmax [13] | IC50 (Cytochrome P450 2C19) | IC50 (Cytochrome P450 1A2) | further results
< 4.2 mL/min/kg | < 11 mL/min/kg | < 4.2 mL/min/kg | > 47 µg/mL | 0.319 µM | 0.628 | < 11 mL/min/kg | 0.678 | CN(C/C=C\CN)C[C@H]1O[C@@H](n2cnc3c(N)ncnc32)[C@@H](F)[C@@H]1O |  |  |  |  |  |  |  |  |  |  |  | IC50 (CYP2C9): > 5 µM; IC50 (CYP3A4): > 5 µM; IC50 (CYP2D6): > 5 µM; IC50 (CYP2C19): > 5 µM; IC50 (CYP1A2): > 5 µM
< 4.2 mL/min/kg | < 11 mL/min/kg | < 4.2 mL/min/kg | > 47 µg/mL | 0.172 µM | 0.523 | < 11 mL/min/kg | 0.767 | CN(C/C=C\CN)C[C@H]1O[C@@H](n2cnc3c(N)ncnc32)[C@H](F)[C@@H]1O | > 5 µM | > 5 µM | > 5 µM | 16300 ng·h/mL | 30 ng/mL | 0.86 | 1.93 h | 140 ng·h/mL | 33000 ng/mL | > 5 µM | > 5 µM | 

SMILES | CLint scaled [1] | CLint scaled [2] | CLint scaled [3] | solubility kinetic [4] | IC50 [5] | fraction unbound at 4 h [6] | CLint scaled [7] | fraction unbound at 4 h [8] | IC50 (Cytochrome P450 2C9) | IC50 (Cytochrome P450 3A4) | IC50 (Cytochrome P450 2D6) | AUC [9] | Cmax [10] | Kp (in vivo) | half-life [11] | AUC [12] | Cmax [13] | IC50 (Cytochrome P450 2C19) | IC50 (Cytochrome P450 1A2) | further results
CN(C/C=C\CN)C[C@H]1O[C@@H](n2cnc3c(N)ncnc32)[C@H](O)[C@@H]1O | < 4.2 mL/min/kg | < 11 mL/min/kg | < 4.2 mL/min/kg | > 47 µg/mL | 0.0014 µM | 0.302 | < 11 mL/min/kg | 0.271 | > 5 µM | > 5 µM | > 5 µM | 20700 ng·h/mL | 80 ng/mL | 1.7 | 2.48 h | 360 ng·h/mL | 44800 ng/mL | > 5 µM | > 5 µM | remaining at 4 h [14]: 100%; Survival [15]: >40 days; Survival [16]: >30 days; Papp A→B [17]: 3.25 ×10⁻⁶ cm/s; Survival [18]: >40 days; Activity [19]: Active; Partition coefficient [20]: 0.28; Papp at 4 h [21]: 0.13 ×10⁻⁶ cm/s; remaining at 4 h [22]: 100%; Stability [23]: 100%; Papp B→A [24]: 2.7 ×10⁻⁶ cm/s
